# Published values collected from several papers.
# BACE1: Beta-secretase 1 (BACE1, Homo sapiens, UniProt P56817)
# Htr2c: 5-hydroxytryptamine receptor 2C (Htr2c, Mus musculus, UniProt P34968)
# HLA class I histocompatibility antigen, A alpha chain: HLA class I histocompatibility antigen, A alpha chain (Homo sapiens, UniProt P04439)
SMILES,target,observed,action,method,quantity,value
CCCC[C@H](NC(C)=O)C(=O)N[C@H]1CC(=O)NCCCC[C@@H](C(=O)N2CCC[C@@H]2C(=O)N[C@@H](C(=O)N2CCC[C@@H]2C(N)=O)C(C)C)NC(=O)[C@H](Cc2c[nH]c3ccccc23)NC(=O)[C@H](CCCNC(=N)N)NC(=O)[C@@H](Cc2ccccc2)NC(=O)[C@@H]2CCCN2C1=O,"Melanocyte-stimulating hormone receptor (MC1R, Homo sapiens, UniProt Q01726)",cAMP,agonist,,EC50,0.407 nM
C=CCOc1ccc(C(=O)/C=C/c2ccc(OC)cc2)c(OS(C)(=O)=O)c1I,BACE1,enzyme activity,inhibitor,fluorescence,IC50,48100 nM
COc1cc(CCN)c(OC)cc1Br,Htr2c,G protein activation,agonist,BRET,EC50,4.27 nM
CC(C)C[C@H](NC(=O)[C@@H](NC(=O)[C@H](CCCCN)NC(=O)[C@H](CC(=O)O)NC(=O)[C@H](Cc1ccc(O)cc1)NC(=O)[C@H](C)NC(=O)[C@@H](N)CCCNC(=N)N)[C@@H](C)O)C(=O)N[C@@H](Cc1ccc(O)cc1)C(=O)N[C@@H](Cc1ccccc1)C(=O)O,"HLA class I histocompatibility antigen, A alpha chain",cell-free assay,,,IC50,15 nM
COc1cc(CCN)c(OC)cc1C#N,Htr2c,G protein activation,agonist,BRET,EC50,200 nM
C=CCOc1ccc(C(=O)/C=C/c2cccc(F)c2)c(OS(=O)(=O)c2ccc(OC)cc2)c1I,BACE1,enzyme activity,inhibitor,fluorescence,IC50,21600 nM
CC(C)C[C@H](NC(=O)[C@@H]1CCCN1C(=O)[C@H](Cc1c[nH]c2ccccc12)NC(=O)[C@H](CC(=O)O)NC(=O)[C@H](Cc1ccc(O)cc1)NC(=O)[C@@H](NC(=O)[C@@H](N)Cc1ccc(O)cc1)C(C)C)C(=O)N[C@H](C(=O)N[C@@H](Cc1ccccc1)C(=O)O)[C@@H](C)O,"HLA class I histocompatibility antigen, A alpha chain",cell-free assay,,,IC50,21500 nM
CCN(CC)C(=O)[C@@H]1C=C2c3cccc4[nH]cc(c34)C[C@H]2N(C)C1,"D(2) dopamine receptor (DRD2, Homo sapiens, UniProt P14416)",G protein activation,agonist,BRET,EC50,1.58 nM
